ChEMBL document CHEMBL3085690, “Naturally occurring antimicrobial peptide OH-CATH30 selectively regulates the innate immune response to protect against sepsis” (J Med Chem, 2013)
The source made the active and inactive calls. The rule behind the calls is not given here. Peptide text beside a SMILES is read from it.

Key:
[1] = system: BMDM; experiment: Induction of CXCL5 mRNA up-regulation in mouse BMDM at 20 ug/ml after 3 hrs by qRT-PCR analysis; format: functional
Outline: (§1)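 Murine BMDMs stimulated with peptide, then target mRNA quantified by qRT-PCR. Expression normalized to GAPDH, with untreated cells set to 1.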

[2] = system: BMDM; experiment: Induction of CXCL2 mRNA up-regulation in mouse BMDM at 20 ug/ml after 3 hrs by qRT-PCR analysis; format: functional; outline: as §1
[3] = system: BMDM; experiment: Induction of CXCL1 mRNA up-regulation in mouse BMDM at 20 ug/ml after 3 hrs by qRT-PCR analysis; format: functional; outline: as §1
[4] = system: BMDM; experiment: Increase of IL-10 protein level in mouse BMDM at 20 ug/ml after 18 hrs by ELISA; format: functional
Outline: (§2)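 Bone marrow-derived macrophages (RPMI 1640, 10% FCS, 20% L929-conditioned medium) stimulated with peptide for 18 h. Cytokines and chemokines in culture supernatant quantified by sandwich ELISA. Mean ± SD from three independent experiments, unpaired t test.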

[5] = system: BMDM; experiment: Induction of CCL4 mRNA up-regulation in mouse BMDM at 20 ug/ml after 3 hrs by qRT-PCR analysis; format: functional; outline: as §1
[6] = system: BMDM; experiment: Induction of CCL3 mRNA up-regulation in mouse BMDM at 20 ug/ml after 3 hrs by qRT-PCR analysis; format: functional; outline: as §1
[7] = Half life in Kunming mouse at 10 mg/kg, ip; format: ADME, organism-based; design: dose 10 mg/kg, route intraperitoneal; settings: in vivo
[8] = system: Mus musculus; experiment: Stimulation of innate immune response in Kunming mouse infected with Staphylococcus aureus ATCC 25923 assessed as reduction of bacterial burden in peritoneal lavage by measuring survival rate at 10 mg/kg, ip administered 5 hrs before bacterial infection measured up to 7 days; format: functional, organism-based; design: dose 10 mg/kg
Outline: (§3)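 Peptide at 10 mg/kg ip was given 5 h before ip challenge with E. coli 25922 (2.5 × 10^8 CFU), P. aeruginosa 27853 (8 × 10^7 CFU) or S. aureus 25923 (2 × 10^8 CFU) per mouse. Viable bacteria were counted in peritoneal lavage collected in 2 mL of cold saline (n = 7, 6 and 8 respectively; unpaired t test). Survival was recorded for up to 7 days.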

[9] = system: Mus musculus; experiment: Stimulation of innate immune response in Kunming mouse infected with Escherichia coli ATCC 25922 assessed as reduction of bacterial burden in peritoneal lavage by measuring survival rate at 10 mg/kg, ip administered 5 hrs before bacterial infection measured up to 7 days; format: functional, organism-based; design: dose 10 mg/kg; outline: as §3
[10] = system: Mus musculus; experiment: Stimulation of innate immune response in Kunming mouse assessed as protection against Escherichia coli ATCC 25922-induced mortality by measuring survival rate at 10 mg/kg, ip administered 3 hrs after bacterial infection measured up to 7 days; format: functional, organism-based; design: dose 10 mg/kg
Outline: (§4)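 Female Kunming mice were challenged ip with E. coli 25922 at 2.5 × 10^8 CFU/mouse (n = 10). Peptide at 10 mg/kg in sterile saline was given ip at −24 h or +3 h relative to inoculation. Mice were monitored every 6 h and mortality was recorded for up to 7 days, with humane end points. Survival curves were compared by log-rank test.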

[11] = system: Mus musculus; experiment: Stimulation of innate immune response in Kunming mouse assessed as protection against Escherichia coli ATCC 25922-induced mortality by measuring survival rate at 10 mg/kg, ip administered 24 hrs before bacterial infection measured up to 7 days; format: functional, organism-based; design: dose 10 mg/kg; outline: as §4
[12] = target: Transcription factor p65 (Mus musculus) (UniProt Q04207); experiment: Activation of NFkappaB in mouse BMDM assessed as degradation of IkappaBalpha at 10 ug/ml after 15 to 30 mins by Western blotting
Outline: (§5)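 BMDMs (bone marrow cells grown in RPMI 1640 with 10% FCS and 20% L929-conditioned medium) stimulated, then lysates run on 10% SDS-PAGE and transferred to PVDF. Membranes blocked with 5% BSA and probed with phospho-ERK1/2 and total ERK1/2 antibodies, or with anti-IκBα. HRP anti-rabbit secondary, chemiluminescent detection.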

[13] = target: Mitogen-activated protein kinase 1 and 3 (ERK2 and ERK1) (Mus musculus) (UniProt P63085+Q63844); experiment: Activation of ERK1/2 in mouse BMDM assessed as phosphorylation at 10 ug/ml after 15 to 30 mins by Western blotting; format: protein assay; outline: as §5
[14] = target: MAP kinase p38 (Homo sapiens) (UniProt O15264+Q15759+Q16539+P53778); experiment: Activation of p38 kinase in mouse BMDM assessed as phosphorylation at 10 ug/ml by Western blotting; format: protein assay; settings: TDE = time-dependent effect, target entry is the homologue from another species
Outline: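 BMDMs cultured in RPMI 1640 with 10% FCS and 20% L929-conditioned medium. Lysates separated by 10% SDS-PAGE, blotted to PVDF and blocked in 5% BSA. Probed for phospho-JNK/JNK or phospho-p38/p38, then HRP goat anti-rabbit IgG, chemiluminescence read-out.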

[15] = Increase of CXCL2 production in mouse BMDM after 6 hrs by ELISA in presence of NFkappaB inhibitor Bay11-7082; format: functional
[16] = system: Mus musculus; experiment: Stimulation of innate immune response in clodronate liposomes treated Kunming mouse monocytes depletion model assessed as recruitment of neutrophils at 10 mg/kg, ip; format: functional, organism-based; design: dose 10 mg/kg
[17] = system: Mus musculus; experiment: Stimulation of innate immune response in Kunming mouse infected with Pseudomonas aeruginosa ATCC 27853 assessed as effect on CXCL2 production in peritoneal lavage at 10 mg/kg, ip after 3 hrs by ELISA; format: functional, organism-based; design: dose 10 mg/kg
Outline: (§6)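 Mice were pretreated ip with peptide at 10 mg/kg 5 h before ip challenge with P. aeruginosa 27853 at 8 × 10^7 CFU/mouse. CCL2 and CXCL2 were measured in peritoneal lavage collected 3 h after inoculation. TNF-α and IL-6 were measured in serum collected 5 h after inoculation. All were read by ELISA; data are mean ± SD from four mice, unpaired t test.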

[18] = system: Mus musculus; experiment: Stimulation of innate immune response in Kunming mouse infected with Pseudomonas aeruginosa ATCC 27853 assessed as effect on CCL2 production in peritoneal lavage at 10 mg/kg, ip after 3 hrs by ELISA; format: functional, organism-based; design: dose 10 mg/kg; outline: as §6
[19] = system: Mus musculus; experiment: Stimulation of innate immune response in Kunming mouse assessed as increase of CXCL1 level in peritoneal lavage at 10 mg/kg, ip after 5 hrs; format: functional, organism-based; design: dose 10 mg/kg
Outline: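 Female Kunming mice (18−22 g) received a single ip injection of peptide at 10 mg/kg in sterile saline. Peritoneal lavage was collected in 2 mL of cold sterile saline 5 h later, and cytokines and chemokines were measured by ELISA. Data are mean ± SD from four mice, compared by unpaired t test.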

[20] = system: RAW264.7; experiment: Induction of phagocytic activity in mouse RAW264.7 cells using fluorescently labeled Escherichia coli up to 2 hrs by fluorescent assay; format: functional, cell-based
[21] = system: PBMC; experiment: Increase of cytokine production in human PBMC by qRT-PCR analysis; format: functional, cell-based
[22] = system: BMDM; experiment: Increase of CCL2 protein level in mouse BMDM at 20 ug/ml after 18 hrs by ELISA; format: functional; outline: as §2
[23] = system: BMDM; experiment: Increase of CXCL1 protein level in mouse BMDM at 20 ug/ml after 18 hrs by ELISA; format: functional; outline: as §2
[24] = Induction of IL-6 mRNA up-regulation in mouse BMDM at 20 ug/ml after 3 hrs by qRT-PCR analysis relative to control; format: functional; outline: as §1

Chain of Mitogen-activated protein kinase 1 and 3 (ERK2 and ERK1) (Mus musculus) (P63085 whole entry, looked up): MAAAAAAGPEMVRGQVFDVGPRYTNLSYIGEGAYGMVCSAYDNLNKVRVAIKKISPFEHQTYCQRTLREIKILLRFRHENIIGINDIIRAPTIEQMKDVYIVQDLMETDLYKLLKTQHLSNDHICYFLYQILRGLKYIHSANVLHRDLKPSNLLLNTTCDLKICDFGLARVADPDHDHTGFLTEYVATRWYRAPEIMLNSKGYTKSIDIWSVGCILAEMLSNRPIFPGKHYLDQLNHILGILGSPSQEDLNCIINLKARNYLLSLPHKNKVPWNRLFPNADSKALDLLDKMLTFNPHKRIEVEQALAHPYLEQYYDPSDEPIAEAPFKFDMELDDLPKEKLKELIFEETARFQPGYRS
Chain of Mitogen-activated protein kinase 1 and 3 (ERK2 and ERK1) (Mus musculus) (Q63844 whole entry, looked up): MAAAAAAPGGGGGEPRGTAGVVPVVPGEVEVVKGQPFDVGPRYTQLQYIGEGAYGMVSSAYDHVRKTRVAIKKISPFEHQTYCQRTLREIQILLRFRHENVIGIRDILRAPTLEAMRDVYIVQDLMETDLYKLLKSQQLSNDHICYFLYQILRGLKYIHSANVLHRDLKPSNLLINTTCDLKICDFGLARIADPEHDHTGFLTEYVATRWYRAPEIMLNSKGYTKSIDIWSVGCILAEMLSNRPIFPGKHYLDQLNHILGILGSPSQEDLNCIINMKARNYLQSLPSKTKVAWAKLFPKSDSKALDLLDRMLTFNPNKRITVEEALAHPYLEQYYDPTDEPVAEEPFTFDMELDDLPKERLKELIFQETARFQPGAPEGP
Chain of Transcription factor p65 (Mus musculus) (Q04207 whole entry): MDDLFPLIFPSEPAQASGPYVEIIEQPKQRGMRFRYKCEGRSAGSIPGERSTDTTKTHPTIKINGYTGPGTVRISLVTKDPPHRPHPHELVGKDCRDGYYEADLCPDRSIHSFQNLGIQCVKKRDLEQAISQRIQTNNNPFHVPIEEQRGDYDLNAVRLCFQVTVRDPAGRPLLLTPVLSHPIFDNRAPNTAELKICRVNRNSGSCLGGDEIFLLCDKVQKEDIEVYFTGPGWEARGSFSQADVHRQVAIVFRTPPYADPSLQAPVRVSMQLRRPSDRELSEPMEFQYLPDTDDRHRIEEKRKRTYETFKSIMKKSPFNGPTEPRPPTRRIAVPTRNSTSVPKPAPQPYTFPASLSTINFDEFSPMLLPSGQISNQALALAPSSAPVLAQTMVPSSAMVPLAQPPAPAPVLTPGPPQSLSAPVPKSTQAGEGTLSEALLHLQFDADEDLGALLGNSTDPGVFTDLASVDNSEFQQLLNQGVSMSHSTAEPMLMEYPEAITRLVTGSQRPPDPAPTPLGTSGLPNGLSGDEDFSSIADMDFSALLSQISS

CC[C@H](C)[C@H](NC(=O)[C@@H](NC(=O)[C@H](CCCNC(=N)N)NC(=O)[C@@H]1CCCN1C(=O)[C@H](CCCCN)NC(=O)[C@H](CCCCN)NC(=O)[C@H](Cc1ccccc1)NC(=O)[C@H](Cc1ccccc1)NC(=O)[C@H](CCCCN)NC(=O)[C@H](CCCCN)NC(=O)[C@H](C)NC(=O)[C@H](CCCNC(=N)N)NC(=O)[C@H](CCCCN)NC(=O)[C@H](CCCCN)NC(=O)[C@@H](NC(=O)[C@H](CO)NC(=O)[C@H](CC(N)=O)NC(=O)[C@H](CCCCN)NC(=O)[C@H](CC(C)C)NC(=O)[C@H](CCCCN)NC(=O)[C@H](CCCCN)NC(=O)[C@H](Cc1ccccc1)NC(=O)[C@H](Cc1ccccc1)NC(=O)[C@@H](N)CCCCN)C(C)C)C(C)C)C(=O)NCC(=O)N[C@H](C(=O)N[C@@H](CO)C(=O)N[C@H](C(=O)N1CCC[C@H]1C(=O)N[C@@H](Cc1ccccc1)C(=O)O)[C@@H](C)CC)C(C)C (H-KFFKKLKNSVKKRAKKFFKKPRVIGVSIPF-OH)
Activity [1]: Active
Activity [2]: Active
Activity [3]: Active
Activity [4]: Active
Activity [5]: Active
Activity [6]: Active
half-life [7]: < 1 h
Activity [8]: Active
Activity [9]: Active
Activity [10]: Active
Activity [11]: Active
Activity [12]: inactive
Activity [13]: Active
Activity [14]: tde
Activity [15]: 1000 pg/mL
Activity [16]: inactive
Activity [17]: Active
Activity [18]: Active
Activity [19]: Active
Activity [20]: inactive
Activity [21]: Active
Activity [22]: Active
Activity [23]: Active
fold change (FC) [24]: 4.5
